For 7 molecules, IC50 and inhibition results are on record in ChEMBL document CHEMBL2057109, “Synthesis, biological evaluation, and molecular docking studies of 2,5-substituted-1,4-benzoquinone as novel urease inhibitors” (Bioorg Med Chem, 2012).

The structures appear in SMILES notation. Active and inactive are the calls of the source. The calls are words filed in the database; no cut-off is given here.

In assay [1] the target is Urease subunit alpha/Urease subunit beta (Helicobacter pylori (strain ATCC 700392 / 26695) (Campylobacterpylori), UniProt P69996). Nature of the assay: Inhibition of Helicobacter pylori urease assessed as ammonia production preincubated for 3 hrs measured by indophenol method. In short, it runs like this:
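Enzyme came from H. pylori broth cultures (2.0 × 10⁸ CFU/mL), which were pelleted at 5000 g and 4 °C, washed twice in PBS at pH 7.4, and stored at −80 °C. Urease and test compound were pre-incubated for 3 h at room temperature. Ammonia production was then quantified by the Weatherburn indophenol method.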

Assay [2] has as its target Urease subunit alpha/Urease subunit beta (Helicobacter pylori (strain ATCC 700392 / 26695) (Campylobacterpylori)) (UniProt P69996+P14916). Nature of the assay: Inhibition of Helicobacter pylori urease assessed as ammonia production at 100 uM preincubated for 3 hrs measured by indophenol method.

Chain of Urease subunit alpha/Urease subunit beta (P69996 whole entry): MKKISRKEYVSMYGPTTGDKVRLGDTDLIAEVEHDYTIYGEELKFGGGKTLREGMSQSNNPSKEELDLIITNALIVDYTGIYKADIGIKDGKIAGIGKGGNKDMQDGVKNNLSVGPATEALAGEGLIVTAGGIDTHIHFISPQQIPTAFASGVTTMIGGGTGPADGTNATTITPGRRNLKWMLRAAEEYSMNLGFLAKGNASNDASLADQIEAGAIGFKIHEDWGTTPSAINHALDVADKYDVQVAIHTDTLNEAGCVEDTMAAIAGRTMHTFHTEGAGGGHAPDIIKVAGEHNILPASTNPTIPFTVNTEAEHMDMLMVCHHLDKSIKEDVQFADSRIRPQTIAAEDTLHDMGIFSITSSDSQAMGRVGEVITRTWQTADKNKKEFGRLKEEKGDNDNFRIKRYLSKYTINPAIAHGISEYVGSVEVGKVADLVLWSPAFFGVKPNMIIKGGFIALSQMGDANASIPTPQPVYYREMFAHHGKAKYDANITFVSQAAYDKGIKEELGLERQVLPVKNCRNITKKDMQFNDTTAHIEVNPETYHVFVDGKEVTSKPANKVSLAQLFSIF
Chain of Urease subunit alpha/Urease subunit beta (P14916 whole entry, further chain): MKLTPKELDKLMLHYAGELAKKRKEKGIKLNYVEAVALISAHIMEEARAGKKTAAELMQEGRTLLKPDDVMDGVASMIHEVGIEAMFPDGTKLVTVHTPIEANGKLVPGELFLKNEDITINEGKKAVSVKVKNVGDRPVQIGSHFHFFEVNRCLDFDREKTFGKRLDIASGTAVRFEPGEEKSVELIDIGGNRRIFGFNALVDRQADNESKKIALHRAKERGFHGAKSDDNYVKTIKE
Chain of Urease subunit alpha/Urease subunit beta (Helicobacter pylori (strain ATCC 700392 / 26695) (Campylobacterpylori)) (P14916 whole entry, looked up): as the sequence (P14916 whole entry, further chain) above
Chain of Urease subunit alpha/Urease subunit beta (Helicobacter pylori (strain ATCC 700392 / 26695) (Campylobacterpylori)) (P69996 whole entry, looked up): as the sequence (P69996 whole entry) above

In general, IC50 refers to the concentration that inhibits the measured activity by half. By inhibition is commonly meant the percentage by which the read-out fell short of the control. Regarding `O=C1C=C(NC2CCCCC2)C(=O)C=C1NC1CCCCC1`, in assay [1], the IC50 came out at 41.5 µM. Also, in assay [2], the inhibition came out at 62.7%.
For `O=C1C=C(NCCN2CCOCC2)C(=O)C=C1NCCN1CCOCC1` the same measures were 27.3 µM and 81.6%.
With `O=C1C=C(NC2CCCC2)C(=O)C=C1NC1CCCC1`, the IC50 in assay [1] came out at 35.4 µM. For the same molecule, the inhibition in assay [2] amounted to 68.8%.
Turning to `O=C1C=C(NCCNc2ccccc2)C(=O)C=C1NCCNc1ccccc1`, in assay [2], the inhibition entry is “inactive”.
Still for that read-out and setting: for `CC(C)NC1=CC(=O)C(NC(C)C)=CC1=O` the value was “inactive”.
Consider `CC(=O)NO` [ACETOHYDROXAMIC ACID], for which the IC50 in assay [1] is 46.3 µM. The inhibition in assay [2] came to 85.2%.
Take `O=C1C=C(NC2CC2)C(=O)C=C1NC1CC1`: the inhibition entry in assay [2] was “inactive”.
